The subject of one assay is isolated EIC. The conditions noted are these: cited from earlier work.
In another assay the test system is EI^A (H189A). Description: Enzyme kinetic assay. In kind it is biochemical, E. coli. The conditions noted are these: 37°C. Summed up:
(§1)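 Wild-type E. coli Enzyme I or its H189Q or H189A active-site mutant, expressed and purified. PEP hydrolysis to inorganic phosphate and pyruvate was followed spectrophotometrically at 37°C with a coupled phosphate-detection kit. Enzymatic velocities at varying PEP were fit to the Michaelis-Menten equation to give Km. For display, velocities were normalised to each fit's maximum velocity.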

The subject of another assay is EI^Q (H189Q). Description: Enzyme kinetic assay. In kind it is biochemical, E. coli. The following applies: 37°C. The method, boiled down: as §1
The subject of another assay is EI^WT. Put plainly: Enzyme kinetic assay. In kind it is biochemical, E. coli. The following applies: 37°C. The method, boiled down:
as §1

The Km is the substrate concentration at which the rate is half of its maximum. Consider `C=C(OP(=O)(O)O)C(=O)O` [PEP, phosphoenolpyruvate], for which the Km was approximately 370 µM in the assay with isolated EIC, less than 50 µM in the assay with EI^A (H189A), approximately 130 µM in the assay with EI^Q (H189Q) and approximately 330 µM with EI^WT.

The record behind these values is publication PMC4293084 (Nature communications, 2015).
